Experimental data from ChEMBL document CHEMBL5058577, “EUbOPEN Chemogenomics Library 2 (Multiplex)” (2022).

Tested on: HEK-293T
Assay: Multiplex assay against HEK293T
Type: toxicity, cell-based
Settings: human
Summary of the method: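 At seeding, live cells were stained with Hoechst33342, BioTracker Green Microtubule Cytoskeleton Dye, MitoTracker Red and Annexin V Alexa Fluor 680. After compound addition they were imaged on a CQ1 microscope at 37°C and 5% CO2, and CellPathfinder machine-learning gating sorted them into Hoechst high-intensity objects or normal cells, with normal cells further split into healthy, pyknosed or fragmented nuclei and pyknosed cells into mitotic or apoptotic. Tubulin, mitochondrial-mass and membrane-permeability phenotypes are given as per cents of cells with healthy nuclei.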

[1] = 12 h, 1 µM, compound concentration 1 uM, replicate 1
[2] = 12 h, 1 µM, compound concentration 1 uM, replicate 2
[3] = 12 h, 10 µM, compound concentration 10 uM, replicate 1
[4] = 12 h, 10 µM, compound concentration 10 uM, replicate 2
[5] = 24 h, 1 µM, compound concentration 1 uM, replicate 1
[6] = 24 h, 1 µM, compound concentration 1 uM, replicate 2
[7] = 24 h, 10 µM, compound concentration 10 uM, replicate 1
[8] = 24 h, 10 µM, compound concentration 10 uM, replicate 2
[9] = 48 h, 1 µM, compound concentration 1 uM, replicate 1
[10] = 48 h, 1 µM, compound concentration 1 uM, replicate 2
[11] = 48 h, 10 µM, compound concentration 10 uM, replicate 1
[12] = 48 h, 10 µM, compound concentration 10 uM, replicate 2

With `COc1cc(C(=O)N2CC[C@@H](O)[C@@H](N)C2)cc2nc(-c3cc4ccccc4n3CC3CC3)n(C)c12.Cl` the “Population Apoptotic (%)” value [1] was 48%, the “Population Fragmented Nuclei (%)” value [1] was 6% and the “Population Healthy Nuclei (%)” value [1] was 79%. For the same compound, the “Population Hoechst High Intensity Objects (%)” value [1] was 10%, the “Population Membrane Permeable-Phenotype (%)” value [1] was 0% and the “Population Mitochondria Different-Phenotype (%)” value [1] was 56%. For the same compound, the “Population Mitotic Cells (%)” value [1] was 51%, the “Population Normal (%)” value [1] was 89% and the “Population Pyknosed Nuclei (%)” value [1] was 13%. For the same compound, the “Population Tubulin-Different-Phenotype (%)” value [1] was 52%, the “Total Cell Count” value [1] was 398 and the “Population Apoptotic (%)” value [2] was 70%. For the same compound, the “Population Fragmented Nuclei (%)” value [2] was 2%, the “Population Healthy Nuclei (%)” value [2] was 77% and the “Population Hoechst High Intensity Objects (%)” value [2] was 15%. For the same compound, the “Population Mitochondria Different-Phenotype (%)” value [2] was 71%, the “Population Mitotic Cells (%)” value [2] was 29% and the “Population Normal (%)” value [2] was 84%. The “Population Pyknosed Nuclei (%)” value [2] was 20%, the “Population Tubulin-Different-Phenotype (%)” value [2] was 37% and the “Total Cell Count” value [2] was 281. For the same compound, the “Population Apoptotic (%)” value [3] was 71%, the “Population Fragmented Nuclei (%)” value [3] was 5% and the “Population Healthy Nuclei (%)” value [3] was 66%. For the same compound, the “Population Hoechst High Intensity Objects (%)” value [3] was 21%, the “Population Membrane Permeable-Phenotype (%)” value [3] was 0% and the “Population Mitochondria Different-Phenotype (%)” value [3] was 90%. The “Population Mitotic Cells (%)” value [3] was 28%, the “Population Normal (%)” value [3] was 78% and the “Population Pyknosed Nuclei (%)” value [3] was 28%. For the same compound, the “Population Tubulin-Different-Phenotype (%)” value [3] was 79%, the “Total Cell Count” value [3] was 260 and the “Population Fragmented Nuclei (%)” value [4] was 4%. The “Population Healthy Nuclei (%)” value [4] was 80%, the “Population Hoechst High Intensity Objects (%)” value [4] was 18% and the “Population Membrane Permeable-Phenotype (%)” value [4] was 2%. The “Population Mitochondria Different-Phenotype (%)” value [4] was 88%, the “Population Normal (%)” value [4] was 81% and the “Population Pyknosed Nuclei (%)” value [4] was 15%. For the same compound, the “Population Tubulin-Different-Phenotype (%)” value [4] was 72%, the “Total Cell Count” value [4] was 350 and the “Population Apoptotic (%)” value [5] was 42%. For the same compound, the “Population Fragmented Nuclei (%)” value [5] was 9%, the “Population Healthy Nuclei (%)” value [5] was 77% and the “Population Hoechst High Intensity Objects (%)” value [5] was 6%. For the same compound, the “Population Membrane Permeable-Phenotype (%)” value [5] was 0%, the “Population Mitochondria Different-Phenotype (%)” value [5] was 42% and the “Population Mitotic Cells (%)” value [5] was 57%. The “Population Normal (%)” value [5] was 93%, the “Population Pyknosed Nuclei (%)” value [5] was 13% and the “Population Tubulin-Different-Phenotype (%)” value [5] was 33%. The “Total Cell Count” value [5] was 527, the “Population Apoptotic (%)” value [6] was 60% and the “Population Fragmented Nuclei (%)” value [6] was 7%. The “Population Healthy Nuclei (%)” value [6] was 79%, the “Population Hoechst High Intensity Objects (%)” value [6] was 12% and the “Population Mitochondria Different-Phenotype (%)” value [6] was 64%. The “Population Mitotic Cells (%)” value [6] was 39%, the “Population Normal (%)” value [6] was 87% and the “Population Pyknosed Nuclei (%)” value [6] was 12%. For the same compound, the “Population Tubulin-Different-Phenotype (%)” value [6] was 30%, the “Total Cell Count” value [6] was 363 and the “Population Apoptotic (%)” value [7] was 58%. The “Population Fragmented Nuclei (%)” value [7] was 8%, the “Population Healthy Nuclei (%)” value [7] was 70% and the “Population Hoechst High Intensity Objects (%)” value [7] was 18%. The “Population Membrane Permeable-Phenotype (%)” value [7] was 0%, the “Population Mitochondria Different-Phenotype (%)” value [7] was 94% and the “Population Mitotic Cells (%)” value [7] was 41%. For the same compound, the “Population Normal (%)” value [7] was 81%, the “Population Pyknosed Nuclei (%)” value [7] was 20% and the “Population Tubulin-Different-Phenotype (%)” value [7] was 78%. For the same compound, the “Total Cell Count” value [7] was 312, the “Population Apoptotic (%)” value [8] was 65% and the “Population Fragmented Nuclei (%)” value [8] was 6%. For the same compound, the “Population Healthy Nuclei (%)” value [8] was 78%, the “Population Hoechst High Intensity Objects (%)” value [8] was 21% and the “Population Mitochondria Different-Phenotype (%)” value [8] was 92%. The “Population Mitotic Cells (%)” value [8] was 34%, the “Population Normal (%)” value [8] was 78% and the “Population Pyknosed Nuclei (%)” value [8] was 15%. For the same compound, the “Population Tubulin-Different-Phenotype (%)” value [8] was 74%, the “Total Cell Count” value [8] was 411 and the “Population Apoptotic (%)” value [9] was 24%. The “Population Fragmented Nuclei (%)” value [9] was 9%, the “Population Healthy Nuclei (%)” value [9] was 79% and the “Population Hoechst High Intensity Objects (%)” value [9] was 5%. The “Population Membrane Permeable-Phenotype (%)” value [9] was 0%, the “Population Mitochondria Different-Phenotype (%)” value [9] was 37% and the “Population Mitotic Cells (%)” value [9] was 75%. The “Population Normal (%)” value [9] was 94%, the “Population Pyknosed Nuclei (%)” value [9] was 10% and the “Population Tubulin-Different-Phenotype (%)” value [9] was 28%. For the same compound, the “Total Cell Count” value [9] was 816, the “Population Apoptotic (%)” value [10] was 64% and the “Population Healthy Nuclei (%)” value [10] was 80%. The “Population Hoechst High Intensity Objects (%)” value [10] was 7%, the “Population Mitochondria Different-Phenotype (%)” value [10] was 48% and the “Population Mitotic Cells (%)” value [10] was 36%. The “Population Normal (%)” value [10] was 92%, the “Population Tubulin-Different-Phenotype (%)” value [10] was 22% and the “Total Cell Count” value [10] was 520. For the same compound, the “Population Apoptotic (%)” value [11] was 76%, the “Population Fragmented Nuclei (%)” value [11] was 13% and the “Population Healthy Nuclei (%)” value [11] was 68%. For the same compound, the “Population Hoechst High Intensity Objects (%)” value [11] was 18%, the “Population Membrane Permeable-Phenotype (%)” value [11] was 0% and the “Population Mitochondria Different-Phenotype (%)” value [11] was 89%. For the same compound, the “Population Mitotic Cells (%)” value [11] was 23%, the “Population Normal (%)” value [11] was 81% and the “Population Pyknosed Nuclei (%)” value [11] was 17%. The “Population Tubulin-Different-Phenotype (%)” value [11] was 81%, the “Total Cell Count” value [11] was 386 and the “Population Healthy Nuclei (%)” value [12] was 75%. For the same compound, the “Population Hoechst High Intensity Objects (%)” value [12] was 23%, the “Population Mitochondria Different-Phenotype (%)” value [12] was 87% and the “Population Normal (%)” value [12] was 76%. For the same compound, the “Population Pyknosed Nuclei (%)” value [12] was 10%, the “Population Tubulin-Different-Phenotype (%)” value [12] was 74% and the “Total Cell Count” value [12] was 467.
